An excerpt weighted towards active compounds, which were near 3% of everything screened.
TRPC4 act: activators of mouse TRPC4 channel; HEK293 TRPC4beta/mu-opioid, Fluo4 calcium fluorescence; stronger effect = higher value; B-score at 10 µM; 310,000 tested, 0.49% active; AID 2237;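 active means B-score above 5 SD of library B-scores, and initial fluorescence ratio not above library mean plus 5 SD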;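 further: positive B-score marks a calcium rise read as TRPC4 activation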
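Material: TRPC4beta and mu-opioid receptor HEK293 stable cells | Incubation: 45 min room-temperature Fluo4 loading, 110 s read | Detection: Kinetic Fluo4 calcium fluorescence | Measure: Integrated baseline-normalised fluorescence ratio, converted to per-well B score | Benchmarks: Low control buffer alone, high control maximal DAMGO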
TRPC4 potent: allosterically enhances the mouse TRPC4 cation channel; Q9QUQ5; HEK293 TRPC4beta/mu-opioid, DAMGO EC20, Fluo-4 Ca2+ flux; stronger effect = higher value; B-score at 10 µM; 310,000 tested, 0.42% active; AID 2227;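 active means B-score of calcium response area above 5 SD of library B-scores, with initial fluorescence ratio within 5 SD of library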;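 further: B-score of integrated fluorescence ratio over time as area under calcium response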
TRPC6 act: activates the mouse TRPC6 cation channel. HEK293-TRPC6 membrane potential dye fluorescence; stronger effect = higher value. 310,000 tested, 0.13% active. Q61143. B-score at 10 µM;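 active means B-score of the integrated fluorescence ratio above library mean plus 3 SD, and starting fluorescence ratio within library mean plus 5 SD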;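 further: higher score means more depolarization so channel activation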
Target sequence (Q61143 whole entry, looked up): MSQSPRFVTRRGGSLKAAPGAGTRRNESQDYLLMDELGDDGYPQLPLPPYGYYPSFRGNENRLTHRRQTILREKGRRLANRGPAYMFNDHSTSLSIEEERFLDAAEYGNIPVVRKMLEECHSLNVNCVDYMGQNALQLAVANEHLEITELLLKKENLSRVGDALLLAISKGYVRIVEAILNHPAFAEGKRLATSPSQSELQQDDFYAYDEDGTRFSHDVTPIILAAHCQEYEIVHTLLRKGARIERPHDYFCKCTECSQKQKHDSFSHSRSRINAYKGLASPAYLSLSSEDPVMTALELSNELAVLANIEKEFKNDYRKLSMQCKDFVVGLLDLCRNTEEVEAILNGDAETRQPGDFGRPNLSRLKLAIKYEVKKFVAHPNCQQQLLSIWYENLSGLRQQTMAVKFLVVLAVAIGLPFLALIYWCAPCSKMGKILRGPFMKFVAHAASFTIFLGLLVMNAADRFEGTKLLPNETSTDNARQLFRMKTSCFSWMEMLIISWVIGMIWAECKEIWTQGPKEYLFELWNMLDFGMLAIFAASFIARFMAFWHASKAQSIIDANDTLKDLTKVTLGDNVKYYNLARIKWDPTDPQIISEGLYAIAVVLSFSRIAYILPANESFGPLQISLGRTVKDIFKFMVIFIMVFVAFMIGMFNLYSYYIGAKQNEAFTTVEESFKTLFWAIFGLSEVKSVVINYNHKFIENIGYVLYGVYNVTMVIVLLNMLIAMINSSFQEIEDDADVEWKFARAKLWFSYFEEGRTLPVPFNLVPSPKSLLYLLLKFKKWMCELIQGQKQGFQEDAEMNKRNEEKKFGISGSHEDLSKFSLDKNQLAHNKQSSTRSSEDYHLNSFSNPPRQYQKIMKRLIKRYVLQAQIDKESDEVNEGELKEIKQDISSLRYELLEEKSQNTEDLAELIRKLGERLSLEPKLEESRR
TRPC6 inh: mouse TRPC6 channel inhibition | Q61143 | HEK293-TRPC6, membrane potential dye, ACh-evoked depolarization; stronger effect = lower value | B-score at 10 µM | 310,000 tested, 1.1% active | AID 2553;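 active means B-score under library mean minus 3 SD, initial fluorescence not abnormally high, positive integrated signal ratio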;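 further: B-score derived from integrated fluorescence ratio over the kinetic read; more negative B-score means stronger inhibition of depolarization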
TRPC4 block: blocks the mouse TRPC4 cation channel; Q9QUQ5; HEK293 TRPC4beta/mu-opioid, DAMGO-evoked Fluo4 calcium flux; stronger effect = lower value; B-score at 10 µM; 300,000 tested, 0.39% active; AID 2247;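 active means B-score over 3 SD under the library average, no early fluorescence shift, positive overall ratio signal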
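test system = HEK293 cells with stable TRPC4beta plus mu-opioid receptor expression | detection = Fluo4 Ca2+ flux fluorescence | read-out = integrated fluorescence ratio relative to baseline, converted to per-well B score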
Kir21 block: blocks the mouse Kir2.1 inward-rectifier potassium channel; HEK293-Kir2.1, FluxOR thallium flux fluorescence; stronger effect = lower value; B-score at 10 µM; 310,000 tested, 0.85% active; AID 1672;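 active means fluorescence ratio B-score at or below minus 3 SD of library scores, with starting-brightness B-score within 2 SD, cut at about -4.2 in these data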;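 further: channel flux triggered by added potassium and thallium sulfate stimulus; B-score of peak minus minimum fluorescence over baseline after thallium stimulus; more negative B-score means stronger Kir2.1 block with less thallium influx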
Numbers without * were called inactive; i = inactive; nt = no result given.

SMILES	TRPC4 act	TRPC4 potent	TRPC6 act	TRPC6 inh	TRPC4 block	Kir21 block
Fc1cccc(/C=N/Nc2cc(N3CCOCC3)ncn2)c1	i	i	i	i	i	-0.8
COc1cccc(NC(=O)CSc2nc3c(sc4ccccc43)c(=O)n2CCCN2CCCC2)c1	i	i	i	i	i	-5.7*
CCN1C(=O)/C(=C/N2CC(C)CC(C)C2)SC1=S (stereo not drawn)	i	i	i	i	i	2
O=C(Cc1ccc(Cl)cc1)Nc1cc(Cl)ccn1	i	i	i	i	i	-0.01
COc1cccc(CNCCO)c1OCc1ccccc1Cl	i	i	i	i	i	-1.3
NC1=NC[C@H](Cc2ccccc2)N1CCCCC1CCCCC1	i	i	i	i	i	-5.8*
N=c1n(CCO)c2ccccc2n1Cc1ccc(Cl)cc1	i	i	i	i	-6*	-2.1
COC(=O)CSc1nnc2n(C3CCCCC3)c(=O)c3c4c(sc3n12)CCCC4	i	i	i	i	-6*	-0.51
O=C(C1=C[C@H](c2ccc(C(F)(F)F)cc2)C[C@H](OCCCCO)O1)N1CCOCC1	133*	i	i	i	i	-1.6
CCN(CC)CCNCC1C(=O)O[C@@H]2C[C@@]3(C)CCC[C@H](C)C3=C[C@H]12 (stereo partly drawn)	i	11*	i	i	i	-0.64
O=C(Nc1ccccc1N1CCN(c2ccccc2)CC1)c1ccccc1	i	i	i	i	i	1.2
CCC(C)c1ccccc1NC(=O)CN1CCN(C/C=C/c2ccccc2)CC1 (stereo not drawn)	i	i	i	i	i	-4.5*
O=[N+]([O-])c1cccc(S(=O)(=O)N2CCCCC2c2cccnc2)c1 (stereo not drawn)	i	i	i	i	i	-1.5
CC1CC(C)CN(CCCNC(=O)COc2cc(=O)n(C)c3ccccc23)C1 (stereo not drawn)	85*	10*	i	i	i	-1.4
CCCCNC(=O)C1c2ccccc2Oc2ccccc21	i	i	i	i	i	-0.87
O=C(/C=C/c1cc(Br)ccc1O)c1ccco1	i	i	i	i	i	-5.9*
Cc1c(C(=O)NC2CCN(Cc3ccccc3)C2)oc2ccc(Br)cc12 (stereo not drawn)	i	i	i	i	i	-10*
COc1cc2cc(C)c(SCC(=O)N3CCN(C(=O)c4ccco4)CC3)nc2cc1OC	i	i	i	i	i	1.1
CCOCCCn1cnc2c(c1=O)c1nc3ccccc3nc1n2-c1ccc(C)cc1	i	i	i	i	-8*	-0.56
CN(C)CCNc1oc(COc2cccc(Cl)c2)nc1C#N	i	i	i	i	i	1.3
CCOc1ccc(NC(=O)C(CC(=O)O)Cc2ccccc2)cc1 (stereo not drawn)	i	i	i	i	i	-0.2
O=C(Nc1cccc(S(=O)(=O)NC2=NCCC2)c1)c1cc(Cl)ccc1[N+](=O)[O-]	i	i	i	i	i	0.44
CC(=O)c1ccc(NC(=O)C(C)Sc2n[nH]c(-c3cccnc3)n2)cc1 (stereo not drawn)	i	i	i	i	i	0.33
COc1ccc(NS(=O)(=O)c2ccc(OC)c3ccccc23)cn1	i	i	i	i	i	-5.3*
CCNC(=O)/C(C#N)=C/c1c(N2CCN(c3ccccc3)CC2)nc2c(C)cccn2c1=O	i	i	i	i	i	-1.7
SMILES	TRPC4 act	TRPC4 potent	TRPC6 act	TRPC6 inh	TRPC4 block	Kir21 block
Cc1ccc(N(CCC#N)C(=O)COC(=O)C2CCN(S(=O)(=O)c3ccc4c(c3)OCCO4)CC2)cc1	i	i	i	i	i	0.02
COc1ccccc1C1CCN(Cc2ccc(Cl)c(Cl)c2)CC1	i	i	i	i	i	-0.37
S=C(NCCc1ccccn1)NC1CCCCC1	97*	i	i	i	i	0.01
COCCN1CCN(c2c3c(nc4cc(-c5cccc(F)c5)nn24)CCC3)CC1	60*	11*	i	i	i	1.3
CC(C)(C)c1csc(NC(=O)c2cccs2)n1	i	i	i	i	i	0.31
COc1ccc(S(=O)(=O)N(C)c2ccc(C(=O)NCc3ccco3)cc2)cc1OC	i	i	i	i	i	-1.3
CCc1ccc(-c2nc(CN3CCC(C(=O)NCc4ccccc4OC)CC3)c(C)o2)cc1	i	i	i	i	i	-1.6
CCN1CCN(Cc2c(C)[nH]c3ccc(OC)cc3c2=O)CC1	i	15*	i	i	i	0.47
Cc1ccc(C(=O)N/C(=C\c2ccccc2)C(=O)NCCCn2ccnc2)cc1	i	i	i	i	i	0.52
Cc1cc(C)c(C)c(OCCCN(C)C)c1	126*	13*	i	i	i	1.2
Nc1nc(NCCCN2CCOCC2)nc(Nc2cccc(F)c2)c1[N+](=O)[O-]	i	i	i	i	i	0.5
N#Cc1c(N2CCCCC2)nc(N)c2c(N)nc3c(c12)CC(c1ccccc1)O3 (stereo not drawn)	i	i	i	i	-9*	-0.3
CC(C)NC(=O)CCCOc1ccc(Cl)cc1Cl	i	i	i	i	i	0.97
Cc1ccc(OCCOCCN(C)C)c(Cl)c1	i	i	i	i	i	0.92
O=C(CNS(=O)(=O)c1ccc2ccccc2c1)NCCc1ccccn1	137*	i	i	i	i	-0.02
COc1cc2c(cc1OC)CN(Cc1cc(=O)n3c(-c4ccccc4)csc3n1)CC2	122*	i	i	i	i	-0.11
CCOc1ccc(S(=O)(=O)Nc2ccc(C(=O)N3CCC3)cc2)cc1	i	i	i	i	i	-0.32
O=C(CNS(=O)(=O)c1ccc([N+](=O)[O-])cc1)N/N=C\c1ccc(O)cc1	i	12*	i	i	i	-1.8
C/C=C/c1ccc(OCCCCOc2ccccc2C(C)=O)c(OC)c1	i	i	i	i	i	0.93
c1ccc2c(c1)[nH]c1c3ccccc3sc21	i	i	i	i	i	0.85
CCc1nnc2c(NCCc3ccccc3)nc3ccccc3n12	i	i	i	i	i	-1.9
COc1cccc(C=NCCCN=Cc2cccc(OC)c2O)c1O	i	i	i	i	i	-1.5
CN(CCOc1ccccc1)CC(=O)Nc1cc([N+](=O)[O-])ccc1Cl	i	i	i	i	i	-4.7*
